This is an account of results in the EternaBench riboswitch data.

What is called apparent Kd is the concentration giving half-maximal binding under the conditions of the assay.

In this series the test system is MS2 coat protein. The series can be described thus: apparent Kd, MS2 coat protein; higher = weaker binding; RNA-MaP array; FMN 200 µM where present. The procedure, abridged: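 Binding was read on Illumina sequencing-chip clusters where stalled E. coli RNA polymerase had transcribed each design. A titration of SNAP-549-labelled MS2 coat protein began at 0.7 or 1.5 nM and doubled to 3 µM, once without ligand and once with constant ligand, in 100 mM Tris-HCl pH 7.5, 80 mM KCl, 4 mM MgCl2, BSA, DTT, yeast tRNA and Tween-20. The apparent Kd is the median of filtered per-cluster binding-curve fits, based on green signal normalised to red-channel RNA signal and control-cluster median Fmax.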

The mark [1] stands for this setting: designed as: OFF switch for flavin mononucleotide, no ligand.
Setting [2] is: ligand present: flavin mononucleotide, designed as: OFF switch for flavin mononucleotide.
Where [3] appears, read: designed as: ON switch for flavin mononucleotide, no ligand.
[4] abbreviates: ligand present: flavin mononucleotide, designed as: ON switch for flavin mononucleotide.

As to “CGGCUCGGAGAGGAUAUGCAGGCCAACGGCACUGCAGAAGGUUCAACAUGAGGAUCACCCAUGUGAUUUCAACU”, the “apparent Kd” value was determined as 23.6 nM under setting [1] and 33.5 nM under setting [2].
With “UUUUAACAUGAGGAUCACCCAUGUGAGGAUAUCGAAAUUUAUAUUAAUAUUAUUUAAUCGAGAAGGCACAUUUU”, the “apparent Kd” value was 110 nM under setting [1] and 118 nM under setting [2].
Regarding “AUGCGUGGCUAGGAUAUCGAGGAAUCUAGCCAGCGAGAAGGAGCCACAUGAGGAUCACCCAUGUGGUGAACCUC”, the “apparent Kd” value under setting [1] turned out to be 22.8 nM and the “apparent Kd” value under setting [2] was found to be 17.6 nM.
For “GCGUUGAACGAGAAGGCCAAUACAUGAGGAUCACCCAUGUAGUGAAGUAUUGGAGGAUAUCGAUCGGCGUCUCAUGAGCAACGC” the same measures were 7.49 nM and 19.6 nM.
In the same order, the values of “GCGUGGUUCUAGAAGGUGCUAGCGAUAAGCUAGCAAGGAUAUAGACAUGAGGAUCACCCAUGUCUUAAUGAAAUGGACACACGC” are 5.3 nM and 4.85 nM.
As to “GGAUAGCACAGAGGAUAUACGUGCUAGAGAUACUAGCAAAAUUUCCUCACAUGAGGAUCACCCAUGUAGAAGGCUGUCCUAUCG”, the “apparent Kd” value was 4.44 nM under setting [1] and 5.5 nM under setting [2].
In the same order, the values of “AGUAACAGAGGAUAUACUAUUUUAUGUAUUUAUUAUUUUAAACAUGAGGAUCACCCAUGUAGAAGGCUGAAUGA” are 24.7 nM and 22.8 nM.
For the sequence “CUCAUGUGAGGAUAUCAGUAGUAAAAAAAUAAAAUUACUACUGAGAAGGCACAUGAGGAUCACCCAUGUGCCUU”, the “apparent Kd” value turned out to be 15.6 nM under setting [1] and 12.9 nM under setting [2].
Regarding “AAAUAAAGGACUGAGGAUAUACCACAUGAAACAUGAGGAUCACCCAUGUAAUAAUACAAAGGGUGGUAGAAGGUAGUCCACAAACA”, the “apparent Kd” value under setting [3] is 34.9 nM and the “apparent Kd” value under setting [4] worked out at 16.8 nM.
For the sequence “GGAUAGGACAGAGGAUAUACUUGCUAGAGAUACUAGCAAAAUUUCCUCACAUGAGGAUCACCCAUGUAGAAGGCUGUCCUAUCG”, the “apparent Kd” value was 6.95 nM under setting [1] and 54.5 nM under setting [2].
For “GUGCGUGGCUAGGAUAUUGUGGGUUUUUGUCAGCGAGAAGGAGCCACAUGAGGAUCACCCAUGUGGUGUUGCUC” the same measures were 187 nM and 57.1 nM.
Regarding “GUAGCAAUCGGAGGAUAUUCAUUAAACAUGAGGAUCACCCAUGUUAAUUUGGGAGAAGGCCGAUUGCUACAAGAGCGAAAGCUC”, the “apparent Kd” value runs as follows: under setting [3], 7.23 nM; under setting [4], 4.66 nM.
Take “CGAAAUGAUAGAGGAUAUGUUUUACAUGAGGAUCACCCAUGUGUACAUGGAUUAAUAUAUAAGUAACAGAAGGCUAUUCAAUCG”: the “apparent Kd” value under setting [1] worked out at 18.6 nM and the “apparent Kd” value under setting [2] came to 17.3 nM.
For “ACGCACGGAGGAUAUACAUGAGGAUCACCCAUGUCGGUGUAUUUUCGGCCAAAAUUUUGUAGAAGGCUGUCGUG” the same measures were 222 nM and 526 nM.
Consider “UACAUGAGGAUCACCCAUGUUUUGUCGUGUAUGGUAUUUAUCUAGGAUAUCAUUUUAUCUAGUUAUGAGAAGGAGAAUAUUAAU”, for which the “apparent Kd” value under setting [1] was 36.6 nM and the “apparent Kd” value under setting [2] was determined as 29.9 nM.
On to “GGGUACGUCGGAGGAUAUCAUGUAAAUACAUGAGGAUCACCCAUGUCGAUGGAGACAUCGGAGAUUGAGAAGGCCGAUGUACCG”, for which the “apparent Kd” value turned out to be 192 nM under setting [3] and 8.89 nM under setting [4].
As for “GCGUUGAACGAGAAGGCCAAUACAUGAGGAUCACCCAUGUUAAGAUGUUUUGGAGGAUAUCGAUCGUCGUCUCAUGAGCAACGC”, the “apparent Kd” value was determined as 5.3 nM under setting [1] and 6.24 nM under setting [2].
Consider “AUAAUGUAAGGAUAUCAGUCGUAAUUAAUUUAAUUAUCGACUGAGAAGGUACAUGAGGAUCACCCAUGUGGUCA”, for which the “apparent Kd” value under setting [1] worked out at 916 nM and the “apparent Kd” value under setting [2] stood at 102 nM.
Take “GGGCCCGGAGGAUAUACAUGAGGAUCACCCAUGUAGGGCCCGGGUAUUCCCGGGCCCUGUAGAAGGCCGGGUUU”: the “apparent Kd” value is 14.3 nM under setting [1] and 18.8 nM under setting [2].
As to “UCCGAACAUGAGGAUCACCCAUGUGAGGAUAUAGACGUGAAUUAAACACGUAACAAAACUAGAAGGCACUGGGC”, the “apparent Kd” value reads like this: under setting [1], 14.7 nM; under setting [2], 13.2 nM.
In the same order, the values of “AAUAUAGAGCUGGAAAUAAACUCAACAUGAGGAUCACCCAUGUAGGAUAUCAGCACGAUAAGUGCUGAGAAGGACAUCCAGCUC” are 16.7 nM and 17.1 nM.
For “UUCCUGUCAGGAUAUGACUAGAUGCACGAAAGUGUGUUUAGUUAGAAGGGACAUGAGGAUCACCCAUGUAGUCC” the same measures were 23.5 nM and 39 nM.
In the case of “GAUCGUAUCCUAGGAUAUUCAUUAAAACAUGAGGAUCACCCAUGUAAAUUGGGAGAAGGAGGAUACGAUCAACAGCGAAAGCUG”, the “apparent Kd” value was found to be 35.3 nM under setting [3] and 6.52 nM under setting [4].
As for “CACAAGAAAGUCGAAGGUUGAAGUAGAAGGUCUACAACAUGACAUGAGGAUCACCCAUGUGCUAAGAAGGAUAUGCUUUAAUCG”, the “apparent Kd” value worked out at 8.71 nM under setting [1] and 7.12 nM under setting [2].
In the same order, the values of “CAUGUGUUAGGAUAUGCACCGAUCUCCGAAAGGAGAUCGGUGCAGAAGGAACAUGAGGAUCACCCAUGUUGAUG” are 39.9 nM and 140 nM.
As for “AAGUUGGUAGGAUAUACGUGCAAUUGGUGUGUCCGGAAAAAACAUGAGGAUCACCCAUGUAGAAGGACCAAAAA”, the “apparent Kd” value runs as follows: under setting [1], 49.3 nM; under setting [2], 57.5 nM.
In the case of “ACAUGAGGAUCACCCAUGUUAUCCGGGACUUCAAUUGUUUCUAGAAGGCUGUUUACUUGUUAGUCAGAGGAUAUAGAAUCAAAU”, the “apparent Kd” value is, setting by setting: under setting [1], 10.7 nM; under setting [2], 11.4 nM.
In the case of “AGAAGAACAUGAGGAUCACCCAUGUUCCUGCUGCUCCACAGACAGGAUAUGGGUGUCGUCGACAAUCAGAAGGGUUCGCGGAGC”, the “apparent Kd” value runs as follows: under setting [3], 34.9 nM; under setting [4], 27.5 nM.
In the same order, the values of “GGGCACAUCGGAGGAUAUCAUGUAAAUACAUGAGGAUCACCCAUGUCGAUGGAGACAUCGGAGAUUGAGAAGGCCGAUGUACCG” are 191 nM and 9.02 nM.
For the sequence “AUUGUUUAUGUAGGAUAUGCGAGGCGAGCCUAAGCAGAAGGACAUGAGGAUCACCCAUGUAUUGCGGUCUGCGUUCAGAUCGCU”, the “apparent Kd” value was 30.5 nM under setting [1] and 127 nM under setting [2].
Turning to “AUCGGGAUUACAUGAGGAUCACCCAUGUCAGAACGGGUAGUUAGAAGGUGCCAUUAGGGAGAGGGUAAGGAUAUAAUUUUUGGC”, the “apparent Kd” value turned out to be 14.6 nM under setting [3] and 12.8 nM under setting [4].
On to “UACAGCUUGACAGGAUAUACAUGACUGCGAAAGCAGUCUAUCUUAAUAACAUGAGGAUCACCCAUGUAGAAGGGUCGAGCUGUA”, for which the “apparent Kd” value reads like this: under setting [1], 17.6 nM; under setting [2], 27 nM.
In the same order, the values of “CGUUGGUCAGGAUAUGGUGGGCUGGUGAGAGGGCCGGGUGGCUAGAAGGGACAUGAGGAUCACCCAUGUACGGC” are 40.4 nM and 28.2 nM.
For “ACCGGUGUAGGAUAUAUCUGGGAUGAAGAUGAUCCUGCUAAACAUGAGGAUCACCCAUGUAGAAGGAUGCCUGG” the same measures were 83.6 nM and 178 nM.
Take “CGAUAUAUGAAGGGCGAAAGCCCACAUGAGGAUCACCCAUGUAGAAGGCGGGCCGCAACGCGGCCCGAGGAUAUAUAAUAUACA”: the “apparent Kd” value under setting [2] stood at 9.15 nM.
Take “CCUAAGGAGGUAGGAUAUAGUGUGGUGGCCGGGCUCCCACGGCGAGCGGCACUAGAAGGAUCGCUACAUGAGGAUCACCCAUGU”: the “apparent Kd” value is, setting by setting: under setting [3], 10.2 nM; under setting [4], 9.71 nM.
Take “AAUUAUUAUUGAGGAUAUCGUAUUGAAACAAUACGAGAAGGCGGGAUAAACAUGAGGAUCACCCAUGUGAGCCUGAUGCUUGUG”: the “apparent Kd” value under setting [1] was 18.1 nM and the “apparent Kd” value under setting [2] was 16.5 nM.
